# What was measured:
# [1] = system: Plasmodium falciparum; assay: Antimalarial activity against Plasmodium falciparum 3D7 incubated for 72 hrs by LDH assay; format: functional, organism-based; conditions: 3D7, 72 h
# Summary of the method: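 Asexual blood-stage P. falciparum 3D7 parasites were cultured with compound for 72 h, and viability was read by lactate dehydrogenase (LDH) activity.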
# [2] = system: HepG2; assay: Cytotoxicity against human HePG2 cells assessed as growth inhibition after 48 hrs by Cell Titer-Glo assay; format: cell-based; conditions: HepG2, 48 h
# [3] = system: Plasmodium falciparum; assay: Antimalarial activity against Plasmodium falciparum NF54 early stage (1 to 3) expressing Pfs16-LUC-GFP assessed as growth inhibition by high content imaging assay; format: functional, organism-based
# [4] = system: Plasmodium falciparum; assay: Antimalarial activity against Plasmodium falciparum NF54 late stage ([…]) expressing Pfs16-LUC-GFP assessed as growth inhibition by high content imaging assay; format: functional, organism-based
smiles,measurement,setting,value
CC(=O)c1ccc(S(=O)(=O)N2CCN(C(C)C(=O)N3CCCC3)CC2)cc1 (configuration not stated),EC50,[1],> 10 µM
CC(C(=O)N1CCCC1)N1CCN(S(=O)(=O)c2ccc(C3CCCC3)cc2)CC1 (configuration not stated),EC50,[1],> 10 µM
CC(C(=O)N1CCCC1)N1CCN(S(=O)(=O)c2ccc([Si](C)(C)C)cc2)CC1 (configuration not stated),EC50,[2],> 40 µM
same,EC50,[1],1.3 µM
CC(C(=O)N(C)c1ccccc1)N1CCN(S(=O)(=O)c2ccc(C(C)(C)C)cc2)CC1 (configuration not stated),EC50,[1],> 10 µM
CC(C(=O)N1C2CCCC1CC2)N1CCN(S(=O)(=O)c2ccc(C(C)(C)C)cc2)CC1 (configuration not stated),EC50,[2],> 40 µM
same,EC50,[1],0.92 µM
CC(C(=O)N1CCCC1)N1CCN(S(=O)(=O)c2ccc(-c3ccccc3)cc2)CC1 (configuration not stated),EC50,[1],> 10 µM
CCN(CC)C(=O)C(C)N1CCN(S(=O)(=O)c2ccc(C(C)(C)C)cc2)CC1 (configuration not stated),EC50,[2],> 40 µM
same,EC50,[1],1.8 µM
Cc1ccc(S(=O)(=O)N2CCN(C(C)C(=O)N3CCCC3)CC2)cc1 (configuration not stated),EC50,[1],> 10 µM
CC(C(=O)N1CCNCC1)N1CCN(S(=O)(=O)c2ccc(C(C)(C)C)cc2)CC1 (configuration not stated),EC50,[1],> 10 µM
COc1ccc2nc3cc(Cl)ccc3c(Nc3cc(CN4CCCC4)c(O)c(CN4CCCC4)c3)c2n1 [PYRONARIDINE],EC50,[3],0.053 µM
same,EC50,[4],1.24 µM
CC(C(=O)N1CCCC1)N1CCN(S(=O)(=O)c2ccc(C(C)(C)C)cc2)C(C)(C)C1 (configuration not stated),EC50,[2],> 40 µM
same,EC50,[1],1.6 µM
CC(C(=O)N1CCc2ccccc2C12CCCCC2)N1CCN(S(=O)(=O)c2ccc(C(C)(C)C)cc2)CC1 (configuration not stated),EC50,[2],> 40 µM
same,EC50,[1],2.9 µM
CC(C(=O)N1CCN(C)CC1)N1CCN(S(=O)(=O)c2ccc(C(C)(C)C)cc2)CC1 (configuration not stated),EC50,[2],> 40 µM
same,EC50,[1],6.1 µM
CC(C(=O)N1CCC(F)(F)CC1)N1CCN(S(=O)(=O)c2ccc(C(C)(C)C)cc2)CC1 (configuration not stated),EC50,[2],> 40 µM
same,EC50,[1],0.38 µM
CC(C(=O)N1CCCC1)N1CCN(S(=O)(=O)c2ccc(C(C)(C)C)cc2)[C@@H](C)C1 (some centres not stated),EC50,[2],> 40 µM
same,EC50,[1],1.9 µM
CC(C(=O)N1CCCC1)N1CCN(S(=O)(=O)c2cccc(C(C)(C)C)c2)CC1 (configuration not stated),EC50,[2],> 40 µM
same,EC50,[1],8.4 µM
CC(C(=O)N(C)Cc1ccccc1)N1CCN(S(=O)(=O)c2ccc(C(C)(C)C)cc2)CC1 (configuration not stated),EC50,[2],> 40 µM
same,EC50,[1],1.2 µM
CC(C(=O)N1CC2CC2C1)N1CCN(S(=O)(=O)c2ccc(C(C)(C)C)cc2)CC1 (configuration not stated),EC50,[2],> 40 µM
same,EC50,[1],0.33 µM
CCCC(C(=O)N1CCCC1)N1CCN(S(=O)(=O)c2ccc(C(C)(C)C)cc2)CC1 (configuration not stated),EC50,[1],> 10 µM
CC(C(=O)N1C[C@H]2CCC[C@H]2C1)N1CCN(S(=O)(=O)c2ccc(C(C)(C)C)cc2)CC1 (some centres not stated),EC50,[2],> 40 µM
same,EC50,[1],0.81 µM
CC(C(=O)N1CCc2ccccc2C1)N1CCN(S(=O)(=O)c2ccc(C(C)(C)C)cc2)CC1 (configuration not stated),EC50,[2],29 µM
same,EC50,[1],0.99 µM
CC(C(=O)N1CCCC1)N1CCN(S(=O)(=O)c2ccc(C3(C(F)(F)F)CC3)cc2)CC1 (configuration not stated),EC50,[1],> 10 µM
CC(C(=O)N1CCCC1)N1CCN(S(=O)(=O)c2ccc(S(F)(F)(F)(F)F)cc2)CC1 (configuration not stated),EC50,[1],> 10 µM
CC(C(=O)N1CCc2ccccc21)N1CCN(S(=O)(=O)c2ccc(C(C)(C)C)cc2)CC1 (configuration not stated),EC50,[2],> 40 µM
same,EC50,[1],0.93 µM
CC1CCN(C(=O)C(C)N2CCN(S(=O)(=O)c3ccc(C(C)(C)C)cc3)CC2)CC1 (configuration not stated),EC50,[2],> 40 µM
same,EC50,[1],1.3 µM
CC(C(=O)N1CCCC1)N1CCN(S(=O)(=O)c2ccc(C(C)(C)C)cc2)CC1=O (configuration not stated),EC50,[1],> 10 µM
CC(C(=O)N1CCCC1)N1C[C@@H]2CN(S(=O)(=O)c3ccc(C(C)(C)C)cc3)C[C@@H]2C1 (some centres not stated),EC50,[2],> 40 µM
same,EC50,[1],4.3 µM
COc1ccc(S(=O)(=O)N2CCN(C(C)C(=O)N3CCCC3)CC2)cc1 (configuration not stated),EC50,[1],> 10 µM
CC(C(=O)N(C)CCc1ccccc1)N1CCN(S(=O)(=O)c2ccc(C(C)(C)C)cc2)CC1 (configuration not stated),EC50,[2],17 µM
same,EC50,[1],2.1 µM
CCNC(=O)C(C)N1CCN(S(=O)(=O)c2ccc(C(C)(C)C)cc2)CC1 (configuration not stated),EC50,[1],> 10 µM
CC(C(=O)N1CCCC1)N1CCN(S(=O)(=O)c2ccc(C3CC3)cc2)CC1 (configuration not stated),EC50,[1],> 10 µM
CC(C)(C)c1ccc(S(=O)(=O)N2CCN(C(Cc3ccccc3)C(=O)N3CCCC3)CC2)cc1 (configuration not stated),EC50,[1],> 10 µM
CC(C(=O)N1CCCC1)N1CC2(C1)CN(S(=O)(=O)c1ccc(C(C)(C)C)cc1)C2 (configuration not stated),EC50,[1],> 10 µM
CC(C)(C)c1ccc(S(=O)(=O)N2CCN(CC(=O)N3CCCC3)CC2)cc1,EC50,[1],> 10 µM
CC(C(=O)N1CCCC1)N1CCN(S(=O)(=O)c2ccc(CC(F)(F)F)cc2)CC1 (configuration not stated),EC50,[1],> 10 µM
CC(C(=O)N1CCCC1)N1C[C@@H]2C[C@H]1CN2S(=O)(=O)c1ccc(C(C)(C)C)cc1 (mixture of isomers),EC50,[2],> 40 µM
same,EC50,[1],> 10 µM
CC(C(=O)N1CCC2(CC1)CC2)N1CCN(S(=O)(=O)c2ccc(C(C)(C)C)cc2)CC1 (configuration not stated),EC50,[2],> 40 µM
same,EC50,[1],0.3 µM
CC(C(=O)N1CCCC1)N1CCN(S(=O)(=O)c2ccc(Br)cc2)CC1 (configuration not stated),EC50,[1],> 10 µM
CC(C(=O)N1CCc2ccccc2C1C)N1CCN(S(=O)(=O)c2ccc(C(C)(C)C)cc2)CC1 (configuration not stated),EC50,[2],28 µM
same,EC50,[1],1.2 µM
CC(C)c1ccc(S(=O)(=O)N2CCN(C(C)C(=O)N3CCCC3)CC2)cc1 (configuration not stated),EC50,[2],> 40 µM
same,EC50,[1],> 10 µM
CC(C(=O)N1CCCC1)N1CCCN(S(=O)(=O)c2ccc(C(C)(C)C)cc2)CC1 (configuration not stated),EC50,[2],> 40 µM
same,EC50,[1],6.3 µM
CC(C)(C)c1ccc(S(=O)(=O)N2CCN(C(C(=O)N3CCCC3)c3ccccc3)CC2)cc1 (configuration not stated),EC50,[2],> 40 µM
same,EC50,[1],5.1 µM
CC(C(=O)N1CCCc2ccccc21)N1CCN(S(=O)(=O)c2ccc(C(C)(C)C)cc2)CC1 (configuration not stated),EC50,[2],> 40 µM
same,EC50,[1],1.9 µM
CCC(C)c1ccc(S(=O)(=O)N2CCN(C(C)C(=O)N3CCCC3)CC2)cc1 (configuration not stated),EC50,[2],> 40 µM
same,EC50,[1],9.1 µM
C[C@H](C(=O)N1CCCC1)N1CCN(S(=O)(=O)c2ccc(C(C)(C)C)cc2)CC1,EC50,[2],> 40 µM
same,EC50,[1],> 11 µM
CC(C(=O)N1CCCC1)N1CCN(S(=O)(=O)c2ccc(C(C)(C)C)cc2)[C@H](C)C1 (some centres not stated),EC50,[1],> 10 µM
CC(C(=O)N1CCOCC1)N1CCN(S(=O)(=O)c2ccc(C(C)(C)C)cc2)CC1 (configuration not stated),EC50,[2],> 40 µM
same,EC50,[1],4.4 µM
CN(C(=O)N1CCCC1)C1CCN(S(=O)(=O)c2ccc(C(C)(C)C)cc2)CC1,EC50,[1],> 10 µM
CC(C(=O)N1CCCC1)N1CCN(S(=O)(=O)c2ccc(OC(F)(F)F)cc2)CC1 (configuration not stated),EC50,[1],> 10 µM
CC(C(=O)N1CCc2cccnc2C1)N1CCN(S(=O)(=O)c2ccc(C(C)(C)C)cc2)CC1 (configuration not stated),EC50,[2],> 40 µM
same,EC50,[1],1.9 µM
CCC1(CC)c2ccccc2CCN1C(=O)C(C)N1CCN(S(=O)(=O)c2ccc(C(C)(C)C)cc2)CC1 (configuration not stated),EC50,[2],> 40 µM
same,EC50,[1],1.2 µM
CC(C(=O)N1CCCCC1)N1CCN(S(=O)(=O)c2ccc(C(C)(C)C)cc2)CC1 (configuration not stated),EC50,[2],> 40 µM
same,EC50,[1],0.5 µM
CCC(C(=O)N1CCCC1)N1CCN(S(=O)(=O)c2ccc(C(C)(C)C)cc2)CC1 (configuration not stated),EC50,[2],> 40 µM
same,EC50,[1],1.9 µM
CC(C)C(C(=O)N1CCCC1)N1CCN(S(=O)(=O)c2ccc(C(C)(C)C)cc2)CC1 (configuration not stated),EC50,[1],> 10 µM
CC(C(=O)N1CCc2ncccc2C1)N1CCN(S(=O)(=O)c2ccc(C(C)(C)C)cc2)CC1 (configuration not stated),EC50,[2],> 40 µM
same,EC50,[1],2.6 µM
CC(C(=O)N1CCC(C)(C)CC1)N1CCN(S(=O)(=O)c2ccc(C(C)(C)C)cc2)CC1 (configuration not stated),EC50,[2],> 40 µM
same,EC50,[1],4.3 µM
CC(C(=O)N1CCCC1)N1CCN(S(=O)(=O)c2ccc(C(C)(C)CO)cc2)CC1 (configuration not stated),EC50,[2],> 40 µM
same,EC50,[1],> 10 µM
C[C@H](C(=O)N1CCCCC1)N1CCN(S(=O)(=O)c2ccc(C(C)(C)C)cc2)CC1,EC50,[2],> 40 µM
same,EC50,[1],6.9 µM
CC(C)(C)c1ccc(S(=O)(=O)N2CCN(C(C)(C)C(=O)N3CCCC3)CC2)cc1,EC50,[2],> 40 µM
same,EC50,[1],7.5 µM
CC(C(=O)N1CCCC1)N1CCN(S(=O)(=O)c2ccccc2)CC1 (configuration not stated),EC50,[1],> 10 µM
CC(C(=O)N1Cc2ccccc2C1)N1CCN(S(=O)(=O)c2ccc(C(C)(C)C)cc2)CC1 (configuration not stated),EC50,[2],> 40 µM
same,EC50,[1],1 µM
C[C@H]1[C@H](OC(=O)CCC(=O)O)O[C@@H]2O[C@@]3(C)CC[C@H]4[C@H](C)CC[C@@H]1[C@@]24OO3 [ARTESUNATE],EC50,[3],0.002 µM
same,EC50,[4],0.024 µM
same,EC50,[1],8 µM
CC(C(=O)N1CCCCCC1)N1CCN(S(=O)(=O)c2ccc(C(C)(C)C)cc2)CC1 (configuration not stated),EC50,[2],> 40 µM
same,EC50,[1],0.65 µM
CC(C(=O)N1CCc2ccccc2C12CCCC2)N1CCN(S(=O)(=O)c2ccc(C(C)(C)C)cc2)CC1 (configuration not stated),EC50,[2],> 40 µM
same,EC50,[1],0.81 µM
CC(C(=O)N1CCCC1)N1CCN(S(=O)(=O)c2ccc(C(F)(F)F)cc2)CC1 (configuration not stated),EC50,[1],> 10 µM

# Source: ChEMBL document CHEMBL4732224, “Structure activity refinement of phenylsulfonyl piperazines as antimalarials that block erythrocytic invasion” (Eur J Med Chem, 2021)
